Screening data as filed in PubChem BioAssay.
Hits are enriched below; roughly 3% of the tested compounds scored in any of these assays.
NSD2 inh = NSD2 (human) methyltransferase inhibition; O96028; NSD2 peptide methylation, AlphaScreen, 120 min; inhibition, % at 12.5 µM; hit rate 0.54% among 310,000; AID 743445; in the data active = inhibition above about 50%
XiGFP reactiv = X-chromosome reactivation activator; XiGFP mouse fibroblasts, % GFP-positive cells imaging, 3 d; cells co-treated with 5-aza-dC sensitizer; scaled so ellipticine positive control = 100%; activation, % at 7.58 µM; hit rate 0.055% among 360,000;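 active = mean normalized replicate activation at least 10% and every replicate at or above 10%; inconclusive = only one of the two criteria met; inactive = mean below 10% and not all replicates reach 10%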
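Material: XiGFP fibroblasts, SV40-immortalized; Buffer or medium: DMEM containing 5-aza-dC; Compound dosing: single point; Times: 3 days compound exposure.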
MITF act = activators of MITF-driven TRPM1 promoter activity in SK-MEL-5 cells; SK-MEL-5 TRPM1-promoter luciferase, 24 h; % of positive control, neutral wells = 0; hit rate 0.75% among 300,000; AID 588334; activation, % at 12.5 µM;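 active = mean activation of at least 80% with every replicate also reaching 80%; inconclusive = mean reaches 80% but some replicate falls short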
esBAF inh = SWI/SNF esBAF complex inhibition; AID 602393; hit rate 2% among 350,000; mouse ES cells, Bmi1-luciferase knock-in reporter, 24 h; 100% = twice the neutral-well signal; reporter increase, % at 12.5 µM; in the data active = activation above about 40%; inconclusive = no clear call, values can overlap the other calls;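 note: a rise in the Bmi1 reporter signal indicates esBAF inhibition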
Wnt act = Wnt/beta-catenin pathway activation; hit rate 1.2% among 300,000; Wnt/beta-catenin reporter cell assay, activator, plate reader; AID 743398; activation, % at 9.35 µM; in the data active = activation above about 30%, passing the limit was not always enough; inconclusive = no clear call, values can overlap the other calls
CASP6 VEID inh = caspase-6 (human) enzyme inhibition. P55212. purified caspase-6, Z-VEID-R110 cleavage fluorescence. inhibition, % at 12.5 µM. hit rate 0.53% among 350,000;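 active = mean inhibition across replicates at least about 35%, with every replicate also reaching that limit, limit read from the data; inconclusive = only one of the two criteria met; inactive = neither criterion met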
Hits are given with their value.

For CCC(=O)Nc1ccc2c(c1)C(=O)N(C)[C@H]1CC[C@H](CC(=O)NCCc3ccccc3)O[C@@H]1CO2 the results were XiGFP reactiv inactive, esBAF inh inactive and CASP6 VEID inh inactive.
C[C@@H]1CN([C@H](C)CO)S(=O)(=O)c2ccc(C#Cc3ccccn3)cc2O[C@@H]1CN(C)C(=O)C1CC1 was read as XiGFP reactiv inactive, esBAF inh inactive and CASP6 VEID inh inactive.
O=C(Nc1ccccc1)N1C[C@H]2[C@@H](c3ccccc31)[C@@H](CO)N2C(=O)c1ccncc1 was read as XiGFP reactiv inactive, esBAF inh inactive and CASP6 VEID inh inactive.
CC1CCCN(C(=O)COC(=O)Cc2c(F)cccc2Cl)C1 (centres undefined) was read as NSD2 inh inactive, XiGFP reactiv inactive, MITF act inactive, esBAF inh 45, Wnt act inactive and CASP6 VEID inh inactive.
O=[N+]([O-])c1ccc(NN=Cc2ccc3c(c2)OCO3)nc1 was read as NSD2 inh inactive, XiGFP reactiv inactive, MITF act inactive, esBAF inh 93, Wnt act inactive and CASP6 VEID inh inactive.
Screening CCCC#Cc1cnc2c(c1)C(=O)N([C@H](C)CO)C[C@H](C)[C@H](CN(C)C(=O)C1CCCCC1)O2 returned XiGFP reactiv inactive and esBAF inh inactive.
`O=C(COC(=O)C1CC2CCCC(C1)C2=O)Nc1nc(-c2ccc(F)c(F)c2)cs1` (centres undefined) gave NSD2 inh inactive, XiGFP reactiv inactive, MITF act inactive, esBAF inh 70.0, Wnt act inactive and CASP6 VEID inh inactive.
Cc1ccc(O)c(CP(=O)(c2ccccc2)c2ccccc2)c1 was read as NSD2 inh inactive, XiGFP reactiv inactive, MITF act inactive, Wnt act inactive and CASP6 VEID inh inactive.
Screening COCCOC(=O)/C(=C/c1ccc(OC(=O)c2ccccc2)cc1)C(C)=O returned NSD2 inh inactive, MITF act inactive and esBAF inh inactive.
COc1ccc(CNC(=O)C(=O)NCC(c2ccco2)N2CCOCC2)cc1 (centres undefined) was read as NSD2 inh inactive, XiGFP reactiv inactive, MITF act inactive, esBAF inh inactive and Wnt act 40.
For COC(=O)c1ccc(C(=O)Nc2ccc(C(C)C)cc2N)cc1 the results were NSD2 inh inactive, XiGFP reactiv inactive, MITF act inactive, esBAF inh 47.3 and CASP6 VEID inh inactive.
COc1ccc(N/C=C\C(=O)c2ccc3c(c2)OCO3)cc1 was read as NSD2 inh inactive, MITF act inactive and Wnt act 75.
Screening O=C(Nc1ccc2c(c1)OCO2)N[C@@H]1CC[C@H](CCNC(=O)C2CCCC2)O[C@H]1CO returned XiGFP reactiv inactive, esBAF inh inactive and CASP6 VEID inh inactive.
Screening COCC#Cc1cnc2c(c1)C(=O)N([C@@H](C)CO)C[C@@H](C)[C@@H](CN(C)S(=O)(=O)c1ccccc1)O2 returned XiGFP reactiv inactive, esBAF inh inactive and CASP6 VEID inh inactive.
`Clc1ccccc1CSc1ncn(-c2ccccc2)n1` gave NSD2 inh inactive, MITF act inactive and esBAF inh 66.8.
Screening S=C(c1ccc(-c2ccc(Cl)c(Cl)c2)o1)N1CCOCC1 returned NSD2 inh inactive, MITF act 113.5 and esBAF inh 44.9.
Screening Cc1onc(C(=O)Nc2sc3c(c2C#N)CCCC3)c1[N+](=O)[O-] returned NSD2 inh inactive, XiGFP reactiv inactive, MITF act inactive, Wnt act 34.9 and CASP6 VEID inh inactive.
`O=C(NCc1ccc2c(c1)OCO2)Nc1cccc(Cl)c1` gave NSD2 inh inactive, XiGFP reactiv inactive, MITF act 80.1, esBAF inh 67.1, Wnt act inactive and CASP6 VEID inh inactive.
`Cc1[nH]c2ccccc2c1/C=C/c1nc2ccccc2c(=O)n1CCO` gave NSD2 inh inactive, XiGFP reactiv inactive, MITF act inactive, esBAF inh 37.5, Wnt act inactive and CASP6 VEID inh inactive.
Cc1ccc2cc(/C=C/C(=O)c3ccco3)c(Cl)nc2c1 was read as NSD2 inh inactive, XiGFP reactiv inactive, Wnt act 60 and CASP6 VEID inh inactive.
For COc1ccccc1-c1ccc(Nc2cccc(C(C)=O)c2)nn1 the results were NSD2 inh inactive, MITF act inactive, esBAF inh 51, Wnt act inactive and CASP6 VEID inh inactive.
`O=C(Cn1c2ccc(F)cc2c2nc3n(c(=O)c21)CCS3)NC1CCCC1` gave NSD2 inh inactive, XiGFP reactiv inactive, MITF act inactive, esBAF inh inactive, Wnt act inactive and CASP6 VEID inh 52.
Cc1cc(C)c(S(=O)(=O)/N=C2\C=C(Nc3ccc(C(=O)O)cc3)C(=O)c3ccccc32)c(C)c1 was read as XiGFP reactiv inactive, MITF act inactive, esBAF inh inactive, Wnt act inactive and CASP6 VEID inh inactive.
For COc1ccc2c3c(n(C)c2c1)[C@H](CO)N(C(C)=O)CC31CCN(C(=O)C2CC2)CC1 the results were XiGFP reactiv inactive and CASP6 VEID inh inactive.
For COC(=O)Nc1nnc(-c2ccccc2Cl)s1 the results were NSD2 inh inactive, MITF act 88 and esBAF inh inactive.
For CCCCNC(=O)c1ccc2c(SCC(=O)O)c3c(nc2c1)CCCC3 the results were NSD2 inh inactive and MITF act inactive.
CN(C)CC#Cc1cccc(-c2nc(C(=O)N[C@@H]3CCN(Cc4ccccc4)C3)cc3c2[C@@H](CCO)N(S(=O)C(C)(C)C)C3)c1 (some centres undefined) was read as CASP6 VEID inh inactive.
`CC(=O)Nc1ccc2c(c1)CC(=O)N(C)C[C@@H](C)[C@@H](CN(C)C(=O)OC(C)(C)C)O2` gave XiGFP reactiv inactive.
For CC(C)c1ccc(Nc2nnc(SCC(=O)NCC3CCCO3)s2)cc1 (centres undefined) the results were NSD2 inh inactive, XiGFP reactiv inactive, MITF act inactive, esBAF inh inactive, Wnt act 47 and CASP6 VEID inh inactive.
Screening Oc1ccc(-c2nnc(-c3ccc(O)cc3)nn2)cc1 returned NSD2 inh inactive, esBAF inh inactive and Wnt act 76.9.
`O=C(C[C@H]1CC[C@H](NC(=O)Nc2cccc(F)c2)[C@H](CO)O1)NCC1CC1` gave XiGFP reactiv inactive, esBAF inh inactive and CASP6 VEID inh inactive.
Screening Cc1cc(-c2ccc(C)c(S(=O)(=O)N3CCN(c4ccc([N+](=O)[O-])cc4)CC3)c2)on1 returned NSD2 inh inactive, XiGFP reactiv inactive, MITF act inactive, esBAF inh inactive, Wnt act inactive and CASP6 VEID inh inactive.
`OC[C@@H]1[C@H](c2ccc(C#Cc3ccccc3)cc2)[C@H]2CN(Cc3cncnc3)CCCCN12` gave XiGFP reactiv inactive and CASP6 VEID inh inactive.
Screening COc1cc2sc(NC(=O)c3ccco3)nc2cc1Cl returned NSD2 inh inactive, XiGFP reactiv inactive, MITF act inactive, esBAF inh 51.6, Wnt act inconclusive and CASP6 VEID inh inactive.
